Article PMC6645225 (ACS Omega, 2018)
Entries after “also recorded” stand apart in the source; their conditions may differ.

How the values were obtained:
[1] = system: CYP1A1-overexpressing HEK293 cells; assay: Protection of CYP1A1-overexpressing HEK293 cells from B[a]P toxicity; type: cell-based, human; details: compound at 3× IC50 concentration
Procedure, shortened: (§1)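 CYP1A1-expressing adherent HEK293 cells exposed to B[a]P at 0.05–100 μM, alone or with test compound. Viability read by MTT and checked by sulforhodamine B. EC50 (B[a]P concentration for 50% viability loss) taken from a dose–response curve of viability versus log B[a]P concentration, averaged over three independent experiments.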

[2] = system: CYP2A6, CYP2B6, CYP2C8, CYP2C9, CYP2C18, CYP2C19, CYP2D6, CYP2E1, CYP3A4; assay: CYP2 and CYP3 subfamily panel inhibition in Sacchrosomes; type: biochemical; details: human, pH 7.4
Procedure, shortened: (§2)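 Kinetic microplate assay, 15 min reaction, using recombinant human P450s expressed in S. cerevisiae microsomes. Run in 100 mM potassium phosphate pH 7.4 with an NADPH-regenerating system (final: 0.04 units G6PDH, 1.3 mM NADP+, 3.3 mM glucose-6-phosphate, 3.3 mM MgCl2, 50 μM sodium citrate). Reaction started with substrate plus NADPH system. Test compound serially diluted from 20 μM final (CYP2E1: from 10 μM), 0.5% DMSO final. IC50 from Hill fit.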

CYP1B1 [3] = molecular target: T1, CYP1B1 (Homo sapiens, UniProt Q16678); assay: CYP1B1 inhibition in Sacchrosomes; type: biochemical
T1 sequence (Q16678 1-543): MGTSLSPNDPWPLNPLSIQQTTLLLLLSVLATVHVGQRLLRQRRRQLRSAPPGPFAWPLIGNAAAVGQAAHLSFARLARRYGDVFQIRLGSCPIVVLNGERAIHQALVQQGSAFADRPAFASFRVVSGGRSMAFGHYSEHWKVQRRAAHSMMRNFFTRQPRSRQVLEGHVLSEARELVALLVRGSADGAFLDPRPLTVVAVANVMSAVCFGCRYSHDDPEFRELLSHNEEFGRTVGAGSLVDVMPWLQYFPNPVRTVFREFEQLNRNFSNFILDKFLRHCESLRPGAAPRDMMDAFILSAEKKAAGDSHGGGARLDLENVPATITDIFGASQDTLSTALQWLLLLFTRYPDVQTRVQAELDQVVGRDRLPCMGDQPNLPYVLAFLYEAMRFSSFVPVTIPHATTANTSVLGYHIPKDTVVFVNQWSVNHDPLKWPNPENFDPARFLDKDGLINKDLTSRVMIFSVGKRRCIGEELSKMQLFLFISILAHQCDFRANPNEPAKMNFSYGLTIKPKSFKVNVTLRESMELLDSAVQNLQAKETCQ
Procedure, shortened: as §2

CYP1B1 [4] = molecular target: T1, CYP1B1; assay: CYP1B1 inhibition in live human HEK293 cells; type: cell-based
Procedure, shortened: (§3)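 Live recombinant HEK293 cells, each expressing a single human CYP isoform. IC50 from a four-parameter variable-slope sigmoidal (Hill) fit of uninhibited fraction against inhibitor concentration.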

CYP1A1 [5] = molecular target: T2, CYP1A1 (Homo sapiens, UniProt P04798); assay: CYP1A1 inhibition in yeast microsomes; type: biochemical
T2 sequence (P04798 1-512): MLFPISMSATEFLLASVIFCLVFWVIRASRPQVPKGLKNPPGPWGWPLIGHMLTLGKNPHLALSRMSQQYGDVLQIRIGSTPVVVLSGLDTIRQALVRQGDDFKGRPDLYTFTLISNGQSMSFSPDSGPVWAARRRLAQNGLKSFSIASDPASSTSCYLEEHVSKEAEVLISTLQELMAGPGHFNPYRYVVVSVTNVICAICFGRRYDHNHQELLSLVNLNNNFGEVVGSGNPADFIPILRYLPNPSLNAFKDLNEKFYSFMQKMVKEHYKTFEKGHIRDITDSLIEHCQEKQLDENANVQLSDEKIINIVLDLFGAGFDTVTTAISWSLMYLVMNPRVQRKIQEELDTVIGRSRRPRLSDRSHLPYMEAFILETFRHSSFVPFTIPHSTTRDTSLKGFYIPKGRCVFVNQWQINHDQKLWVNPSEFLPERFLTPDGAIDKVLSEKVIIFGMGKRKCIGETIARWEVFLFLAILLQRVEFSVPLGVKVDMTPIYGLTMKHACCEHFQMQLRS
Procedure, shortened: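 Human CYP1A1 expressed in yeast microsomes (Sacchrosomes). […] IC50 from a four-parameter variable-slope sigmoidal (Hill) fit of uninhibited fraction against inhibitor concentration.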

CYP1A2 [6] = molecular target: T3, CYP1A2 (Homo sapiens, UniProt P05177); assay: CYP1A2 inhibition in Sacchrosomes; type: biochemical
T3 sequence (P05177 1-516): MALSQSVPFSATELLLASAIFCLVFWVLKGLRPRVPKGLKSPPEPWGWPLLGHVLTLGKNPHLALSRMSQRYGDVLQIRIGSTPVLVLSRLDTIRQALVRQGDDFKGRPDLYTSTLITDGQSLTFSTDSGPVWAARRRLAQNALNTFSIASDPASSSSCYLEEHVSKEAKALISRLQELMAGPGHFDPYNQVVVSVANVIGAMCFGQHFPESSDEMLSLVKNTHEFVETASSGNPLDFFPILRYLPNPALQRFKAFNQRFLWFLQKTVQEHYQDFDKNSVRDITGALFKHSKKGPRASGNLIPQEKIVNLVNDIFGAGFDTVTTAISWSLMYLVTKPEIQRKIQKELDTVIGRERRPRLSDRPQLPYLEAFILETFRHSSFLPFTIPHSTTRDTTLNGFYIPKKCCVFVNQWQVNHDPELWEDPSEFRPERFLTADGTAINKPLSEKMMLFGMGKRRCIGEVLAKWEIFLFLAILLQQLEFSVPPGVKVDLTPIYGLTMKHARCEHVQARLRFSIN
Procedure, shortened: as §2

CYP1A1 [7] = molecular target: T2, CYP1A1; assay: CYP1A1 inhibition in live HEK293 cells overexpressing CYP1A1; type: cell-based; details: for inhibition at 10 µM: human, live HEK293 cells overexpressing CYP1A1, % inhibition of CYP1A1 at 10 μM (Mean ± SD) HEK293 cells, HEK293 cells overexpressing CYP1A1; for selectivity for CYP1A1 over CYP1B1: ratio of live cell IC50 values CYP1B1/CYP1A1
CYP2D6 = CYP2D6 (Homo sapiens, UniProt P10635); assay: CYP2D6 inhibition in live human HEK293 cells; type: cell-based
Procedure, shortened: as §3

CYP1A2 [8] = molecular target: T3, CYP1A2; assay: CYP1A2 inhibition in live human HEK293 cells; type: cell-based
Procedure, shortened: as §3

CYP3A4 = CYP3A4 (Homo sapiens, UniProt P08684); assay: CYP3A4 inhibition in live human HEK293 cells; type: cell-based
Procedure, shortened: as §3

A549 cells = assay: FACS cell cycle analysis of A549 lung cancer cells treated with B[a]P; type: cell-based, human; details: A549 (p53+); 4l at 3× IC50 before 15 μM B[a]P
Procedure, shortened: (§4)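 CYP1A1 expression in the cells confirmed by western blot. Cells preincubated 20 h with test compound, exposed to 15 μM B[a]P for 3 h, then released into fresh medium for 57 h. Cells trypsinised, PBS-washed and fixed 1 h in 70% ethanol at −20 °C. Treated with RNase (0.5 mg/mL) and stained with propidium iodide (50 μg/mL) for 1 h at 4 °C in the dark. Single cells gated; about 10 000 events collected; % G0/G1, S and G2/M reported.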

Calu-1 cells = assay: FACS cell cycle analysis of Calu-1 lung cancer cells treated with B[a]P; type: cell-based, human; details: Calu-1 (p53-null); 4l at 3× IC50 before 15 μM B[a]P
Procedure, shortened: as §4

[9] = Protection of CYP1A1-overexpressing HEK293 cells from B[a]P toxicity; type: cell-based, human; details: human, CYP1A1-overexpressing HEK293 cells
Procedure, shortened: as §1

normal HEK293 cells = assay: B[a]P toxicity in normal HEK293 cells; type: cell-based; details: Homo sapiens, HEK293, read-out: EC50 of B[a]P in normal HEK293 cells
Procedure, shortened: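 Adherent HEK293 cells exposed to a concentration series of B[a]P; viability read by MTT assay. EC50 is the B[a]P concentration giving 50% loss of viability, taken from a dose–response curve of viability versus log B[a]P concentration.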

Sequence of CYP2D6 (P10635 whole entry): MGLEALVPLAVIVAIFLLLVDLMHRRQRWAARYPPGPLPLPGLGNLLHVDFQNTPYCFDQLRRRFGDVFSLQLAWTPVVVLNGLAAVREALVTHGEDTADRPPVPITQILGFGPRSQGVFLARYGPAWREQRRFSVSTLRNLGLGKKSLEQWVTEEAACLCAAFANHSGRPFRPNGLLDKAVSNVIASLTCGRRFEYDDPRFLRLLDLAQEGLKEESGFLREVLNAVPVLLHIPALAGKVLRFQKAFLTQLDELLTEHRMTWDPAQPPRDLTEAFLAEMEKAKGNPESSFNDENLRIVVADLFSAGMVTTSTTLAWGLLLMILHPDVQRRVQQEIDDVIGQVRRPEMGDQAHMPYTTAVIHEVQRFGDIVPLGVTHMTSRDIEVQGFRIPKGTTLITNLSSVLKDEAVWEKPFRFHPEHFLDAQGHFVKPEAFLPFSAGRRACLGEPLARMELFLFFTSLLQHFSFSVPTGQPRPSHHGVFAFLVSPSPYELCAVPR
Sequence of CYP3A4 (P08684 whole entry): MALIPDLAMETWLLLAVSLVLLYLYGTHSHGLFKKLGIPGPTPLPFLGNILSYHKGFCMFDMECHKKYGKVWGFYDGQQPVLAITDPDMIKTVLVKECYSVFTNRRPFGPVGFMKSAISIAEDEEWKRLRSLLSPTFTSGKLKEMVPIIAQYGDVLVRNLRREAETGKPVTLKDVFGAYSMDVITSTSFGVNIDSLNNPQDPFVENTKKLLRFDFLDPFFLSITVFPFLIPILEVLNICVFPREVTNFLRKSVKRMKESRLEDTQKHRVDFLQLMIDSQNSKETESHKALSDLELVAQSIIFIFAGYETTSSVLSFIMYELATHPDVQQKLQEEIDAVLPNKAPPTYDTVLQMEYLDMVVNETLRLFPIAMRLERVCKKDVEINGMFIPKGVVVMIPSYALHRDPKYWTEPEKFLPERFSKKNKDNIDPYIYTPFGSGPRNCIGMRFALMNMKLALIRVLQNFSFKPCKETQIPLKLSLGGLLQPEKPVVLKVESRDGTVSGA

Structure (SMILES)	IC50 at 15 min [2] [nM]	IC50 (CYP1B1 [3]) [nM]	IC50 (CYP1B1 [4]) [nM]	IC50 (CYP1A1 [5]) [nM]	inhibition at 10 µM (CYP1A1 [5]; human, % inhibition of CYP1A1 at 10 μM (Mean ± SD) Sacchrosomes, 10 μM, Sacchrosomes) [%]	IC50 (CYP1A2 [6]) [nM]	IC50 (CYP1A1 [7]) [nM]	inhibition at 10 µM (CYP1A1 [7]) [%]	IC50 (CYP2D6) [nM]	IC50 (CYP1A2 [8]) [nM]	IC50 (CYP3A4) [nM]	selectivity for CYP1A1 over CYP1B1 (CYP1A1 [7]) [fold]	protection from CYP1A1-mediated B[a]P toxicity [1]	effect on B[a]P-mediated S-phase block (A549 cells)	effect on B[a]P-mediated S-phase block (Calu-1 cells)	EC50 [9] [nM]	EC50 (normal HEK293 cells) [nM]
COc1c(C(=O)C=Cc2cccnc2)c(O)c(OC)c2occc12 [3g, 1-(6-Hydroxy-4,7-dimethoxybenzofuran-5-yl)-3-(pyridin-3-yl)prop-2-en-1-one]	> 20000	660 ± 40	270	340 ± 30	97	170 ± 20	470	99					completely protected				
COc1c(C(=O)C=Cc2ccsc2)c(O)c(OC)c2occc12 [3r, 1-(6-Hydroxy-4,7-dimethoxybenzofuran-5-yl)-3-(thiophen-3-yl)prop-2-en-1-one]	> 20000	780 ± 40		280 ± 30		4200 ± 800											
c1ccc2c(c1)cc1ccc3cccc4ccc2c1c34 [B[a]P, benzo[a]pyrene, reference compound]																1400	14000

Now from value to compound, other results behind:

IC50 at 15 min [2] [nM]	IC50 (CYP1B1 [3]) [nM]	IC50 (CYP1B1 [4]) [nM]	IC50 (CYP1A1 [5]) [nM]	inhibition at 10 µM (CYP1A1 [5]; human, % inhibition of CYP1A1 at 10 μM (Mean ± SD) Sacchrosomes, 10 μM, Sacchrosomes) [%]	IC50 (CYP1A2 [6]) [nM]	IC50 (CYP1A1 [7]) [nM]	inhibition at 10 µM (CYP1A1 [7]) [%]	IC50 (CYP2D6) [nM]	IC50 (CYP1A2 [8]) [nM]	IC50 (CYP3A4) [nM]	selectivity for CYP1A1 over CYP1B1 (CYP1A1 [7]) [fold]	Structure (SMILES)	protection from CYP1A1-mediated B[a]P toxicity [1]	effect on B[a]P-mediated S-phase block (A549 cells)	effect on B[a]P-mediated S-phase block (Calu-1 cells)	EC50 [9] [nM]	EC50 (normal HEK293 cells) [nM]
		566 ± 80				1840 ± 140	87	> 10000	> 10000	> 10000		COc1c2c(c(OC)c3occc13)OC(c1ccccc1)CC2=O (stereo not drawn) [4a, 4,9-Dimethoxy-7-phenyl-6,7-dihydro-5H-furo[3,2-g]chromen-5-one]					
		4160 ± 250				450 ± 60		> 10000	> 10000	> 10000	9.2	COc1c2c(c(OC)c3occc13)OC(c1cccnc1)CC2=O (stereo not drawn) [4e, 4,9-Dimethoxy-7-(pyridin-3-yl)-6,7-dihydro-5H-furo[3,2-g]chromen-5-one]					
		23800 ± 1200				140 ± 40		> 10000	> 10000	> 10000	170	COc1c2c(c(OC)c3occc13)OC(c1ccc(F)c(Br)c1)CC2=O (stereo not drawn) [4l, 7-(3-Bromo-4-fluorophenyl)-4,9-dimethoxy-6,7-dihydro-5H-furo[3,2-g]chromen-5-one]	completely protected	restored into the cell cycle; also recorded: preponderantly released from the block; also recorded: prevented manifestation of B[a]P-mediated S-phase block	restored into the cell cycle; also recorded: preponderantly released from the block; also recorded: prevented manifestation of B[a]P-mediated S-phase block		
